# In ChEMBL document CHEMBL3046392, “Antifungal activities of N-arylbenzenesulfonamides against phytopathogens and control efficacy on wheat leaf rust and cabbage club root diseases” (Biosci Biotechnol Biochem, 2002):
# Legend:
# Type in all cases: functional
# [1] = tested on: Rhizoctonia solani; assay: Antifungal activity against Rhizoctonia solani assessed as mycelial growth inhibition after 2 to 6 days; settings: read-out: ED50 (the source's name)
# Summary of the method: (§1)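 Serially diluted compound was mixed into 1/5-strength PDA plates at […]. A 5-mm agar plug of each fungus was placed at the plate centre, with three replicate plates per concentration per fungus. Plates were incubated at 25 °C for 2–6 days, radial growth was measured, and ED₅₀ for mycelial growth inhibition was derived by probit analysis.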
# [2] = tested on: Phytophthora capsici; assay: Antifungal activity against Phytophthora capsici assessed as mycelial growth inhibition after 2 to 6 days; settings: read-out: ED50 (the source's name); summary of the method: as §1
# [3] = tested on: Globisporangium ultimum; assay: Antifungal activity against Pythium ultimum assessed as mycelial growth inhibition after 2 to 6 days; settings: read-out: ED50 (the source's name); summary of the method: as §1
# [4] = tested on: Botrytis cinerea; assay: Antifungal activity against Botryotinia fuckeliana assessed as mycelial growth inhibition after 2 to 6 days; settings: read-out: ED50 (the source's name); summary of the method: as §1
# [5] = tested on: Plasmodiophora brassicae; assay: Antifungal activity against Plasmodiophora brassicae in cabbage seedlings transplanted after soil infestation with fungus followed by compound application to soil assessed as cabbage club root disease control efficacy at 500 ug/ml measured after 35 days post fungal inoculation
# Summary of the method: (§2)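 Soil was inoculated with P. brassicae spore suspension (2×10⁶ spores/ml), then cabbage seedlings were transplanted. 10 ml of each compound solution was applied to assess disease suppression. Disease severity was assessed 35 days after inoculation, with control value calculated relative to untreated plants.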
# [6] = tested on: Plasmodiophora brassicae; assay: Antifungal activity against Plasmodiophora brassicae in cabbage seedlings transplanted after soil infestation with fungus followed by compound application to soil assessed as cabbage club root disease control efficacy at 167 ug/ml measured after 35 days post fungal inoculation; summary of the method: as §2
# [7] = tested on: Plasmodiophora brassicae; assay: Antifungal activity against Plasmodiophora brassicae in cabbage seedlings transplanted after soil infestation with fungus followed by compound application to soil assessed as cabbage club root disease control efficacy at 56 ug/ml measured after 35 days post fungal inoculation; summary of the method: as §2
# [8] = tested on: Plasmodiophora brassicae; assay: Antifungal activity against Plasmodiophora brassicae in cabbage seedlings transplanted after soil infestation with fungus followed by compound application to soil assessed as cabbage club root disease control efficacy at 19 ug/ml measured after 35 days post fungal inoculation; summary of the method: as §2
# [9] = tested on: Blumeria hordei; assay: Antifungal activity against Blumeria graminis f. sp. hordei infected compound pre-treated barley seedlings at first-leaf stage assessed as barley powdery mildew disease control values at 50 ug/ml measured after 7 days post fungal inoculation
# Summary of the method: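 Pot-grown barley seedlings at first-leaf stage were sprayed with compound dissolved in water+methanol (95+5) containing Tween 20 (250 mg/l), left 24 h, then inoculated with the powdery mildew fungus. Control value = 100 × (untreated − treated severity)/untreated severity.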
# [10] = tested on: Puccinia recondita; assay: Antifungal activity against Puccinia recondita infected on compound pre-treated wheat seedlings at first-leaf stage assessed as wheat leaf rust disease control values at 50 ug/ml measured after 7 days post fungal inoculation
# Summary of the method: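 First-leaf wheat seedlings were sprayed with compound in water+methanol (95+5) with Tween 20 (250 mg/l) and left 24 h. They were sprayed with P. recondita spores (0.67 g/l, Tween 20 250 mg/l) and kept 1 day in a moist chamber at 20 °C, then moved to an incubation room. Infected leaf area was rated 7 days post-inoculation and converted to a control value relative to untreated plants.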
# [11] = tested on: Phytophthora capsici; assay: Antifungal activity against Phytophthora capsici infected on compound pre-treated tomato seedlings at second-leaf stage assessed as tomato late blight disease control values at 50 ug/ml measured after 3 to 4 days post fungal inoculation
# [12] = tested on: Botrytis cinerea; assay: Antifungal activity against Botryotinia fuckeliana infected compound pre-treated tomato seedlings at second-leaf stage assessed as tomato gray mould disease control values at 50 ug/ml measured after 3 to 4 days post fungal inoculation
# Summary of the method: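 Greenhouse-grown potted tomato seedlings at second-leaf stage were sprayed with compound in water+methanol (95+5) with Tween 20 (250 mg/l), left 24 h, then spray-inoculated with B. cinerea spore suspension. Plants were kept in the dark at 25 °C, 100% RH. Severity was scored after 3–4 days, and control value = 100 × (untreated − treated severity)/untreated severity.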
# [13] = tested on: Corticium; assay: Antifungal activity against Corticium sasaki Matsu infected compound pre-treated rice seedlings at third-leaf stage assessed as rice sheath blight disease control values at 50 ug/ml measured after 4 days post fungal inoculation
# Summary of the method: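 Rice seedlings at third-leaf stage were sprayed with compound in water+methanol (95+5) plus Tween 20 (250 mg/l) and left 24 h. They were inoculated with 7-day-old wheat–rice bran cultures of C. sasaki and held 4 days dark at 25 °C, 100% RH, then 4 days in a growth chamber (25 °C, 100% RH, 12 h light). Control value was calculated from disease severity relative to untreated plants.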
# [14] = tested on: Pyricularia grisea; assay: Antifungal activity against Magnaporthe grisea infected on compound pre-treated rice seedlings at second-leaf stage assessed as rice blast disease control values at 50 ug/ml measured after 5 days post fungal inoculation
# Summary of the method: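 Rice seedlings grown in greenhouse pots at 25±5 °C, sprayed with compound in water+methanol (95+5) containing Tween 20 (250 mg/l) as wetting agent, left 24 h, then inoculated with M. grisea. Disease severity read as percentage infected leaf area 5 days after inoculation. Control value (%) = 100 × (untreated severity − treated severity)/untreated severity.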
Structure (SMILES),EC50 [1] [µg/mL],EC50 [2] [µg/mL],EC50 [3] [µg/mL],EC50 [4] [µg/mL],Activity [5] [%],Efficacy [6] [%],Efficacy [7] [%],Efficacy [8] [%],Efficacy [5] [%],Activity [9] [%],Activity [10] [%],Activity [11] [%],Activity [12] [%],Activity [13] [%],Activity [14] [%]
O=[N+]([O-])c1cccc(S(=O)(=O)Nc2ccc([N+](=O)[O-])cc2C(F)(F)F)c1,26.2,233,155,,,,,,,,,,,,
O=[N+]([O-])c1cccc(S(=O)(=O)Nc2ccc(F)c(C(F)(F)F)c2)c1,6,60.8,10.1,3.5,,,,,,,,,,,
O=[N+]([O-])c1ccc(NS(=O)(=O)c2ccccc2)c(C(F)(F)F)c1,28.5,18.5,19.3,33.1,,,,,,,,,,,
O=[N+]([O-])c1ccc(NS(=O)(=O)c2ccc(Cl)c(C(F)(F)F)c2)c(Cl)c1 [FLUSULFAMIDE],,,,,62,42,17,0,,,,,,,
O=S(=O)(Nc1ccc(F)c(C(F)(F)F)c1)c1ccccc1,16.8,5.6,13.5,10.7,,,,,,,,,,,
O=S(=O)(Nc1ccccc1)c1ccccc1 [PHENYL(PHENYLSULFONYL)AMINE],68.9,66.6,75.4,239,,,,,,,,,,,
O=S(=O)(Nc1ccc(C(F)(F)F)cc1)c1ccccc1,24.1,14.6,11.7,14.8,,0,0,0,0,0,0,0,0,0,0
O=[N+]([O-])c1ccc(NS(=O)(=O)c2ccccc2)cc1,42.3,10.3,6.9,65.7,,,,,,,,,,,
O=[N+]([O-])c1ccc(NS(=O)(=O)c2ccccc2)c(Cl)c1,14.4,9,5.4,28,,82,83,17,95,2,9,0,0,0,3
O=[N+]([O-])c1cccc(S(=O)(=O)Nc2ccc([N+](=O)[O-])cc2Cl)c1,34.8,7,7.2,63.6,,,,,,,,,,,
